Results reported in ChEMBL document CHEMBL5705902, “Role of G Protein-Coupled Receptor Kinases 2 and 3 in μ-Opioid Receptor Desensitization and Internalization” (Mol Pharmacol, 2015).
The source made the active and inactive calls. The rule behind the calls is not given here.

How the values were obtained:
[1] = target: Mu-type opioid receptor (Rattus norvegicus) (UniProt P33535); assay: Inhibition of MOPr desensitization in wistar rat LC neuron cells assessed as reduction in the Met-Enk induced desensitization at 30 uM incubated for 15 mins before relative to control; assay type: functional, cell-based
Procedure, shortened: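 Whole-cell patch clamp of GIRK currents in locus coeruleus slices from male Wistar rats (5–8 weeks). Inhibitor was given at least 15 min before and during the agonist, all drugs by superfusion. Percent desensitization was taken over 10 min of opioid agonist application. Met-Enk n = 5, endomorphin-2 n = 6; ANOVA.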
Target sequence in this assay (P33535 whole entry, the tested form may be a part): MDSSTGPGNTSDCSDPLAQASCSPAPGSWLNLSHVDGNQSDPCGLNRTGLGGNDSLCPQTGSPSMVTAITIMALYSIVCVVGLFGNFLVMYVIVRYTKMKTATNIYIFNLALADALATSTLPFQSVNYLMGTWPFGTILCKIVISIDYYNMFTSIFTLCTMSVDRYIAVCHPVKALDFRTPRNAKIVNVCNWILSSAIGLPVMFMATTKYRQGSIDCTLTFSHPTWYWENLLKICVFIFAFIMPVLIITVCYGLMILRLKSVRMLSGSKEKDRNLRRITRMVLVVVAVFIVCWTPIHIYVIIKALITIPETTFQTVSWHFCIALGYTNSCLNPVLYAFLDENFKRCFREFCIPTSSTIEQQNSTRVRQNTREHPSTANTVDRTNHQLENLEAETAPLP

[2] = target: Mu-type opioid receptor (Rattus norvegicus) (UniProt P33535); assay: Inhibition of MOPr desensitization in wistar rat LC neuron cells assessed as reduction in the Met-Enk induced desensitization at 30 uM incubated for 15 mins before in the presence of PD98059; assay type: functional, cell-based
Target sequence in this assay (P33535 whole entry, the tested form may be a part): as above

[3] = target: Mu-type opioid receptor (Rattus norvegicus) (UniProt P33535); assay: Inhibition of HA-tagged rat MOPr in HEK293 cells assessed as DAMGO induced MOPr phosphorylation at Ser375 level at 3 uM preincubated for 30 mins by western blot analysis; assay type: functional, cell-based
Procedure, shortened: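 Serum-starved HEK 293 cells stably expressing HA-rat MOPr were pretreated with inhibitor for 30 min, then DAMGO 10 μM for 5 min. Receptor was enriched on WGA-agarose overnight at 4°C and blotted for pSer375. Densitometry was done in duplicate and normalized to total HA-MOPr; n = 3.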
Target sequence in this assay (P33535 whole entry, the tested form may be a part): as above

[4] = target: Mu-type opioid receptor (Homo sapiens) (UniProt P35372); assay: Inhibition of HA-tagged MOPr (unknown origin) stably expressed in human U2OS cells assessed as reduction in DAMGO induced large recruitment of arrestin-3 translocation at 30 uM preincubated for 30 mins by DiscoveRx PathHunter assay; assay type: functional, cell-based
Procedure, shortened: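 PathHunter U2OS cells stably express tagged human MOPr and tagged arrestin-3. Recruitment reconstitutes β-galactosidase, read by luminescence. DAMGO 10 μM was applied for 90 min, with inhibitor (30 μM) added 30 min before; n = 3.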

[5] = target: Mu-type opioid receptor (Rattus norvegicus) (UniProt P33535); assay: Inhibition of HA-tagged rat MOPr in HEK293 cells assessed as reduction in DAMGO induced MOPr internalization level at 30 uM preincubated for 30 mins by confocal microscopy analysis; assay type: functional, cell-based
Procedure, shortened: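 HA-MOPr HEK 293 cells were prelabeled with anti-HA at 4°C for 1 h, then given inhibitor (30 μM) 30 min at 37°C and DAMGO 10 μM. Cells were stained with a fluorescein secondary and Hoechst and imaged by confocal microscopy (63× oil); repeated 3 times.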
Target sequence in this assay (P33535 whole entry, the tested form may be a part): as above

[6] = target: Mu-type opioid receptor (Rattus norvegicus) (UniProt P33535); assay: Inhibition of HA-tagged rat MOPr stably expressing in HEK293 cells assessed as increase in DAMGO-induced ERK1/2 phosphorylation level at 3 to 30 uM preincubated for 30 mins by westernblot analysis; assay type: functional, cell-based; settings: dose 3-30 µM
Procedure, shortened: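 HEK 293 cells stably expressing HA-tagged rat MOPr were grown to 90% confluence and serum-starved 24 h. Inhibitor was added for 30 min, then DAMGO 10 μM for 5 min. pERK1/2 was measured by Western blot with ECL detection. Densitometry was done in duplicate, normalized to total ERK1/2 and expressed as % of maximal DAMGO response; n = 4.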
Target sequence in this assay (P33535 whole entry, the tested form may be a part): as above

[7] = target: Ribosomal protein S6 kinase alpha-5 (Homo sapiens) (UniProt O75582); assay: Inhibition of human MSK1 assessed as remaining activity at 1 uM in presence of 32ATP relative to control
Procedure, shortened: (§1)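 Express panel of 52 purified human kinases run in vitro. Kinase activity was measured directly by a radioactive filter-binding assay with ³²ATP, at ATP levels at or below each kinase's calculated Km for ATP. The compound was tested at 1 μM. Each assay was run in duplicate, and activity is given as the mean percentage (with S.D.) of activity without inhibitor.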

[8] = target: Tyrosine-protein kinase BTK (Homo sapiens) (UniProt Q06187); assay: Inhibition of human BTK assessed as remaining activity at 1 uM in presence of 32ATP relative to control
Procedure, shortened: (§2)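 Express screen of 52 purified human kinases run as a radioactive filter-binding assay with 32ATP, at 1 μM inhibitor. ATP was at or below each kinase's calculated Km. Activity is given as percent of the activity without inhibitor. Run in duplicate; mean with S.D.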

Homo sapiens [9] = species: Homo sapiens; assay: Inhibition of human VEGFR assessed as remaining activity at 1 uM in presence of 32ATP relative to control; procedure, shortened: as §1
[10] = target: Mitogen-activated protein kinase 1 (Homo sapiens) (UniProt P28482); assay: Inhibition of human ERK2 assessed as remaining activity at 1 uM in presence of 32ATP relative to control; procedure, shortened: as §1
[11] = target: Glycogen synthase kinase-3 beta (Homo sapiens) (UniProt P49841); assay: Inhibition of human GSK3b assessed as remaining activity at 1 uM in presence of 32ATP relative to control; procedure, shortened: as §1
[12] = target: Dual specificity protein kinase TTK (Homo sapiens) (UniProt P33981); assay: Inhibition of human TTK assessed as remaining activity at 1 uM in presence of 32ATP relative to control; procedure, shortened: as §1
[13] = target: SRSF protein kinase 1 (Homo sapiens) (UniProt Q96SB4); assay: Inhibition of human SRPK1 assessed as remaining activity at 1 uM in presence of 32ATP relative to control; procedure, shortened: as §1
[14] = target: MAP/microtubule affinity-regulating kinase 3 (Homo sapiens) (UniProt P27448); assay: Inhibition of human MARK3 assessed as remaining activity at 1 uM in presence of 32ATP relative to control; procedure, shortened: as §1
[15] = target: Receptor-interacting serine/threonine-protein kinase 2 (Homo sapiens) (UniProt O43353); assay: Inhibition of human RIPK2 assessed as remaining activity at 1 uM in presence of 32ATP relative to control; procedure, shortened: as §1
[16] = target: Mitogen-activated protein kinase 8 (Homo sapiens) (UniProt P45983); assay: Inhibition of human JNK1 assessed as remaining activity at 1 uM in presence of 32ATP relative to control; procedure, shortened: as §1
[17] = target: Serine/threonine-protein kinase Nek6 (Homo sapiens) (UniProt Q9HC98); assay: Inhibition of human NEK6 assessed as remaining activity at 1 uM in presence of 32ATP relative to control; procedure, shortened: as §1
[18] = target: Mitogen-activated protein kinase 14 (Homo sapiens) (UniProt Q16539); assay: Inhibition of human p38a MAPK assessed as remaining activity at 1 uM in presence of 32ATP relative to control; procedure, shortened: as §1
[19] = target: Serine/threonine-protein kinase PLK1 (Homo sapiens) (UniProt P53350); assay: Inhibition of human PLK1 assessed as remaining activity at 1 uM in presence of 32ATP relative to control; procedure, shortened: as §1
[20] = target: cAMP-dependent protein kinase (PKA) (Homo sapiens) (UniProt P22694+P17612+P22612); assay: Inhibition of PKA (unknown origin) at 1 uM in presence of 32ATP relative to control; assay type: protein assay; procedure, shortened: as §2
Homo sapiens [21] = species: Homo sapiens; assay: Inhibition of CAMKK (unknown origin) at 1 uM in presence of 32ATP relative to control; procedure, shortened: as §2
[22] = target: Mu-type opioid receptor (Rattus norvegicus) (UniProt P33535); assay: Inhibition of MOPr desensitization (unknown origin) assessed as reduction in the morphine induced desensitization at 3 to 30 uM incubated for 15 mins; settings: dose 3-30 µM
[23] = target: Mu-type opioid receptor (Mus musculus) (UniProt P42866); assay: Inhibition of MOPr desensitization in C57BL/6J mouse LC neuron cells assessed as reduction in the Met-Enk induced desensitization at 3 uM incubated for 15 mins before
Chain of Mu-type opioid receptor (Mus musculus) (P42866 whole entry): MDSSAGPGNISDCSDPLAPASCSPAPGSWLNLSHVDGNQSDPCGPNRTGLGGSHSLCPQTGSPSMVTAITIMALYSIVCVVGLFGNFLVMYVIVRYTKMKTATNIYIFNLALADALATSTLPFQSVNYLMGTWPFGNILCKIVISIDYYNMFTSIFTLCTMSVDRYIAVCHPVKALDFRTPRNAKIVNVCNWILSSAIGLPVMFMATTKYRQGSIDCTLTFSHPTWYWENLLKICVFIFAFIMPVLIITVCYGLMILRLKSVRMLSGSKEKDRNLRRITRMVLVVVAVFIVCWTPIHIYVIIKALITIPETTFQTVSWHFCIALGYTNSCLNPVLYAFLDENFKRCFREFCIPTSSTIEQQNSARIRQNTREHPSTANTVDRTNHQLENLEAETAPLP

Chain of Serine/threonine-protein kinase PLK1 (Homo sapiens) (P53350 whole entry): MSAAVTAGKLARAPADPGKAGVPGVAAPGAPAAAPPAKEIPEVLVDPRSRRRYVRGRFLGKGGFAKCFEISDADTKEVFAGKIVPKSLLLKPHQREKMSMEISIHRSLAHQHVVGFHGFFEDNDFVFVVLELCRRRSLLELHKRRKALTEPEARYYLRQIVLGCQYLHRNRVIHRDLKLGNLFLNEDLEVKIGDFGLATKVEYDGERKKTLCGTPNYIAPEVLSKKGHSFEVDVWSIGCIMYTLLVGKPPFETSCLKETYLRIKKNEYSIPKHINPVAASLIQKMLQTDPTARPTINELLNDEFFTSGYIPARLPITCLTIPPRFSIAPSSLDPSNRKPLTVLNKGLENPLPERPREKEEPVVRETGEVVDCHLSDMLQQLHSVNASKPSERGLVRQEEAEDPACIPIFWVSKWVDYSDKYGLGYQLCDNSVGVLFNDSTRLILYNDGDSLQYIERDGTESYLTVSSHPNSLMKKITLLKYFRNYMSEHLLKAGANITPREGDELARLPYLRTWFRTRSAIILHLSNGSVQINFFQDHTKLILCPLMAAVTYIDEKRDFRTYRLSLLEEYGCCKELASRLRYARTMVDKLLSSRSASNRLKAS
Chain of Mitogen-activated protein kinase 1 (Homo sapiens) (P28482 whole entry): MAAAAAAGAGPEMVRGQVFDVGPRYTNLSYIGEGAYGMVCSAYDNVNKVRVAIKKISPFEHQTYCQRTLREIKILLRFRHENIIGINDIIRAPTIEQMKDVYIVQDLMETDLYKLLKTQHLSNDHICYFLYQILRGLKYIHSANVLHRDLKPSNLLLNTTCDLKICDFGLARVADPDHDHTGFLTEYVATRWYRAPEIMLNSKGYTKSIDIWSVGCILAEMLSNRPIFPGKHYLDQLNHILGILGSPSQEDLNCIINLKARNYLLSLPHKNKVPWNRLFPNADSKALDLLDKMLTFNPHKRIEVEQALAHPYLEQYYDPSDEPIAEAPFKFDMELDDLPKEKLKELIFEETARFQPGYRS
Chain of SRSF protein kinase 1 (Homo sapiens) (Q96SB4 whole entry): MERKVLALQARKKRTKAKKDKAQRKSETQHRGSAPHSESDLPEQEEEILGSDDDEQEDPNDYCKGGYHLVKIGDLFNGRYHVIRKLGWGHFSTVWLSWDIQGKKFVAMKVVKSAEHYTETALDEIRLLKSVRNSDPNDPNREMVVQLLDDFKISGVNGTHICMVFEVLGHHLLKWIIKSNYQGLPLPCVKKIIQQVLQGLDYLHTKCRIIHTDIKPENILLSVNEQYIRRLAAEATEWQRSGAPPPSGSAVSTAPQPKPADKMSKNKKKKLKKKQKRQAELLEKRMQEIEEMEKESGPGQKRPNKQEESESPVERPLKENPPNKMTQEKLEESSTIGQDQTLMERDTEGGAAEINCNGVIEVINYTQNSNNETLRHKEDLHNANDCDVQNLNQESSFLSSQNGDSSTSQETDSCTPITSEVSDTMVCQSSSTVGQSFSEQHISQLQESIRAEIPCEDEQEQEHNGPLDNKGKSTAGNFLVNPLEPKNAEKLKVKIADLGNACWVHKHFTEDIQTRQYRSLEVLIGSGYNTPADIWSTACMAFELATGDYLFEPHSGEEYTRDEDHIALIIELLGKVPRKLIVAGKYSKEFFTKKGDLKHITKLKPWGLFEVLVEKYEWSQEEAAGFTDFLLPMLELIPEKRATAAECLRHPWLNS
Chain of Mu-type opioid receptor (Homo sapiens) (P35372 whole entry): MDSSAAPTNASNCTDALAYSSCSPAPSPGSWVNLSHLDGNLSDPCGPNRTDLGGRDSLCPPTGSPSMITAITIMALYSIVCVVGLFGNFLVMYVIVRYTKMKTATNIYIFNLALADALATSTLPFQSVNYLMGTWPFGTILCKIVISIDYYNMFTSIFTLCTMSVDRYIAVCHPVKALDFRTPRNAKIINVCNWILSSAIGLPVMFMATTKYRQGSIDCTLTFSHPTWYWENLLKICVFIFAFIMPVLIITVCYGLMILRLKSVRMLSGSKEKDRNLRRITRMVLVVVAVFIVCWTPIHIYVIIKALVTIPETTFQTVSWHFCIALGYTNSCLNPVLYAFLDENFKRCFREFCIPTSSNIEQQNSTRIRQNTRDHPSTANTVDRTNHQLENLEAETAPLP
Chain of Tyrosine-protein kinase BTK (Homo sapiens) (Q06187 whole entry): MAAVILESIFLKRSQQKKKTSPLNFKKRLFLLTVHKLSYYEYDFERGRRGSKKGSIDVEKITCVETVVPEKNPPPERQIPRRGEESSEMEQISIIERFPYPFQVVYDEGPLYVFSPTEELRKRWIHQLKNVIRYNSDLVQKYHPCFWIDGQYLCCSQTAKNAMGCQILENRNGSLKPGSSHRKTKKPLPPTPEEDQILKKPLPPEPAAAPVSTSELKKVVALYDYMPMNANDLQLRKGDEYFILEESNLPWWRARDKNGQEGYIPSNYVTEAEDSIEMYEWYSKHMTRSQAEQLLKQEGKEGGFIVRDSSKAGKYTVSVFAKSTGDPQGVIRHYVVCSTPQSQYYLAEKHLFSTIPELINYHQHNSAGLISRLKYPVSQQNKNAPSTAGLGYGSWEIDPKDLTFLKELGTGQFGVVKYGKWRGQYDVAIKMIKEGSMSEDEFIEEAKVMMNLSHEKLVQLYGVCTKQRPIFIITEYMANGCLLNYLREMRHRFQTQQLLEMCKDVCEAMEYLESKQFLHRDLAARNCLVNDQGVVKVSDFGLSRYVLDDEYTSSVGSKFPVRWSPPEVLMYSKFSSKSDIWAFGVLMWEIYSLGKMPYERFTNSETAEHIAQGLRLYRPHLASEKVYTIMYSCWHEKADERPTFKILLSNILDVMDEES
Chain of MAP/microtubule affinity-regulating kinase 3 (Homo sapiens) (P27448 whole entry, looked up): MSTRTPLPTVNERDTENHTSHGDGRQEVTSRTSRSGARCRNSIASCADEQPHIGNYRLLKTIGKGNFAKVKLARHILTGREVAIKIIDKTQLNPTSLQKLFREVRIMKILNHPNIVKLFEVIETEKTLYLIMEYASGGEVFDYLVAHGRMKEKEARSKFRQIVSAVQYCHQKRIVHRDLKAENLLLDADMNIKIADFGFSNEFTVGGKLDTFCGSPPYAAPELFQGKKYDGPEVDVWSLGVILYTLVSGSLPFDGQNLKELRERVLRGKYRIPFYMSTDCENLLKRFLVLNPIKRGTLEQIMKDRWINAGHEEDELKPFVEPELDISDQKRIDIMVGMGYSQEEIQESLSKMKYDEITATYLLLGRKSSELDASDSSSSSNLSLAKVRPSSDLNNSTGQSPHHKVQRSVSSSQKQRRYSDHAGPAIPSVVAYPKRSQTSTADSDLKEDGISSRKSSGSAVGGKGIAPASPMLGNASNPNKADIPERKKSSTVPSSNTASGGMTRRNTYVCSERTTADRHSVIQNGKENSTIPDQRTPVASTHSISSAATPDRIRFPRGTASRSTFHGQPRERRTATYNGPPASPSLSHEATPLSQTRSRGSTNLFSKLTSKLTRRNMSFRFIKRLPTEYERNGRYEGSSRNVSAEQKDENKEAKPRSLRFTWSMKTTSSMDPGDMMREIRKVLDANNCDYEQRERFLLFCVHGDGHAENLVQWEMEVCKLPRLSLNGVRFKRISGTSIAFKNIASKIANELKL
Chain of Mitogen-activated protein kinase 8 (Homo sapiens) (P45983 whole entry): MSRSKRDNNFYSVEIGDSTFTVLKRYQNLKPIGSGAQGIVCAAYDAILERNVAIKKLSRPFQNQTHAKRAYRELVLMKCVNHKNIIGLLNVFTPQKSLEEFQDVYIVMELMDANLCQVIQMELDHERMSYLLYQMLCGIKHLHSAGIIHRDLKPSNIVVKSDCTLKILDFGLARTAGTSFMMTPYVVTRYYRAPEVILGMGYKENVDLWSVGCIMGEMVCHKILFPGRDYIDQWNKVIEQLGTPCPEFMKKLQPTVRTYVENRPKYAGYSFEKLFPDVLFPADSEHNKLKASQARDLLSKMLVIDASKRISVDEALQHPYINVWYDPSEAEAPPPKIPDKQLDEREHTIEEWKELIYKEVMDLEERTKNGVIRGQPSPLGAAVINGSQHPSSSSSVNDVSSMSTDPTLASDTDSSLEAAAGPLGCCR

For `Cn1c(CNc2cccc(C(=O)NCc3ccccc3C(F)(F)F)c2)nnc1-c1ccncc1`, the desensitization [1] was 15%, the inhibition [2] was “inactive” and the inhibition [3] was “Active”. The inhibition [4] was “Active”, the inhibition [5] was “Active” and the inhibition [6] was “inactive”. It also gave an Activity [7] of 10%, an Activity [8] of 72% and an Activity (Homo sapiens [9]) of 79%. It also gave an Activity [10] of 81%, an Activity [11] of 85% and an Activity [12] of 89%. It also gave an Activity [13] of 91%, an Activity [14] of 92% and an Activity [15] of 93%. For the same compound, the Activity [16] was 93%, the Activity [17] was 95% and the Activity [18] was 101%. For the same compound, the Activity [19] was 106%, the inhibition [20] was under 20% and the inhibition (Homo sapiens [21]) was under 20%. The inhibition [22] was “Active” and the inhibition [23] was “Active”.
